Experimental findings from ChEMBL document CHEMBL3758168, “Hybrid triazoles: Design and synthesis as potential dual inhibitor of growth and efflux inhibition in tuberculosis” (Eur J Med Chem, 2016) are described below.

A word on the MIC: it is the lowest concentration that inhibits growth of the organism.

Holding throughout (assay type): functional
Experiment [1] concerns Mycobacterium tuberculosis. Put plainly: Antibacterial activity against Mycobacterium tuberculosis H37Rv ATCC 27294T assessed as ofloxacin MIC at 128 ug/ml after 7 days by microdilution checkerboard assay. The settings on record: 168 h. Summed up:
(§1)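 Two-dimensional checkerboard in H37Rv at 10^5 CFU/ml in MB7H9/OADC. Partner drug (amikacin, EtBr, isoniazid, ofloxacin or rifampin) two-fold serially diluted across columns 3-11. Test compound two-fold serially diluted down rows 2-6. Plates incubated 7 days at 37 °C, then MTT added overnight. […] Run in triplicate.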
Background: Dilution methods test growth across graded concentrations, often in twofold steps.

The test system of experiment [2] is Mycolicibacterium smegmatis. Description: Anti-tubercular activity against Mycobacterium smegmatis MC2 155 ATCC 700084 after 3 days by microdilution method. The settings on record: MC2 155 ATCC 700084, 72 h. In short, it runs like this:
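M. smegmatis mc2155 grown in MB7H9 + 10% OADC at 37 °C with shaking to OD600 0.8. Inoculum set to 0.5 McFarland, diluted 1:100, and mixed 1:1 with two-fold serial dilutions in MB7H9. Plates incubated 3 days at 37 °C with growth and sterility controls. MIC taken as the lowest concentration with no visible growth.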

For experiment [3], the system named is Mycobacterium tuberculosis. Description: Antibacterial activity against Mycobacterium tuberculosis H37Rv ATCC 27294T assessed as rifampin MIC at 2 ug/ml after 7 days by microdilution checkerboard assay. The settings on record: 168 h. In short, it runs like this:
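M. tuberculosis H37Rv grown in MB7H9 + 10% OADC at 37 °C to OD600 0.8; plates inoculated at 10^5 CFU/ml. Rifampicin two-fold serially diluted across columns, test compound two-fold diluted down rows (two-dimensional checkerboard). Sealed, 37 °C for seven days, then MTT added and incubated overnight. MIC read as no colour change. Triplicate.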

Experiment [4] concerns Mycobacterium tuberculosis. Put plainly: Antibacterial activity against Mycobacterium tuberculosis H37Rv ATCC 27294T assessed as isoniazid MIC at 128 ug/ml after 7 days by microdilution checkerboard assay. The settings on record: 168 h. Summed up:
as §1

In experiment [5] the test system is Mycobacterium tuberculosis. Put plainly: Antibacterial activity against Mycobacterium tuberculosis H37Rv ATCC 27294T assessed as amikacin MIC at 8 ug/ml after 7 days by microdilution checkerboard assay. The settings on record: 168 h. In short, it runs like this:
as §1

The test system of experiment [6] is Mycobacterium tuberculosis. Description: Antibacterial activity against Mycobacterium tuberculosis H37Rv ATCC 27294T assessed as ethidium bromide MIC at 64 ug/ml after 7 days by microdilution checkerboard assay. The settings on record: 168 h. In short, it runs like this: as §1
Experiment [7] has as its system Mycobacterium tuberculosis. Description: Antibacterial activity against Mycobacterium tuberculosis H37Rv ATCC 27294T assessed as isoniazid MIC at 2 ug/ml after 7 days by microdilution checkerboard assay. The settings on record: 168 h. Summed up:
as §1

The test system of experiment [8] is Mycobacterium tuberculosis. Put plainly: Antibacterial activity against Mycobacterium tuberculosis H37Rv ATCC 27294T assessed as amikacin MIC at 2 ug/ml after 7 days by microdilution checkerboard assay. The settings on record: 168 h. In short, it runs like this:
as §1

For experiment [9], the system named is Mycobacterium tuberculosis. Description: Anti-tubercular activity against Mycobacterium tuberculosis H37Rv ATCC 27294T after 7 days by mircodilution method. The settings on record: 168 h. Summed up:
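H37Rv grown static in MB7H9 + 10% OADC at 37 °C to OD600 0.8, then diluted to about 10^5 cells/ml. Mixed 1:1 with two-fold serial dilutions in MB7H9/OADC and incubated 7 days at 37 °C. MTT added to final 2.5% and plates incubated overnight. MIC is the lowest concentration with no colour change. Run in triplicate.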

Experiment [10] has as its system Mycobacterium tuberculosis. Put plainly: Antibacterial activity against Mycobacterium tuberculosis H37Rv ATCC 27294T assessed as ethidium bromide MIC at 128 ug/ml after 7 days by microdilution checkerboard assay. The settings on record: 168 h. In short, it runs like this:
as §1

Experiment [11] concerns Mycobacterium tuberculosis. Description: Antibacterial activity against Mycobacterium tuberculosis H37Rv ATCC 27294T assessed as ethidium bromide MIC at 2 ug/ml after 7 days by microdilution checkerboard assay. The settings on record: 168 h. In short, it runs like this: as §1

The structures appear in SMILES notation. Values after ≈ are worked out from the molar mass of the structure shown.

Regarding `CCCSc1nnc(COc2ccccc2C2=NOC(c3ccc(Cl)cc3Cl)C2)n1NC(=O)CCl` (stereo unspecified), the MIC in [1] came to 0.625 µg/mL; in experiment [2], 4 µg/mL (≈ 7.21 µM); in [3], 0.5 µg/mL; in [4] it was 0.00156 µg/mL; in experiment [5], 1 µg/mL; in [6], 6.25 µg/mL. In addition, the MIC in [7] stood at 0.1 µg/mL; in experiment [8], 1 µg/mL; in [9], 64 µg/mL (≈ 115 µM); in experiment [10], 0.39 µg/mL; in experiment [11], 12.5 µg/mL.
